The record followed here is ChEMBL document CHEMBL1140448 (J Med Chem, 2005).

The target in assay [1] is Somatostatin receptor type 2 (Homo sapiens, UniProt P30874). In words: Inhibitory concentration against human somatostatin receptor type 2 in CC531 cells. The assay is classed as cell-based. In short, it runs like this:
(§1)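 Competitive binding on membranes (25-50 µg protein) from stably transfected cells expressing one human sst subtype: CC531 for sst2, CHO-K1 for sst3 and sst5. Stopped with ice-cold Hepes buffer pH 7.6 and centrifuged; washed pellet γ-counted. Nonspecific binding taken with 1 µM unlabeled SRIF analogue.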

Assay [2] addresses Somatostatin receptor type 3 (Homo sapiens, UniProt P32745). Description: Inhibitory concentration against human somatostatin receptor type 3 in CHO-K1 cells. In kind it is cell-based. In short, it runs like this:
as §1

The species entered for assay [3] is Rattus norvegicus. Description: Percent inhibition on GH release from rat pituitary cells. The assay is classed as functional, Pituitary gland cell. More on the design: concentration or dose not given beside the values. In short, it runs like this:
(§2)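 Anterior pituitaries from female Wistar rats (180-200 g) dispersed with dispase. Cells seeded at (0.5-5) × 10^5 per well in MEM with 10% FCS and attached at least 3 days. Then 4 h incubation with or without analogue plus 10 nM GHRH, four dishes per group. Rat GH and PRL measured by commercial assay; response given as % change versus untreated control dishes.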

The species named for assay [4] is Rattus norvegicus. Description: Percent inhibition on PRL release from rat pituitary cells. The assay is classed as functional, Pituitary gland cell. More on the design: concentration or dose not given beside the values. In short, it runs like this: as §2
The species entered for assay [5] is Rattus norvegicus. In words: Inhibitory concentration on GH release from rat pituitary cells. In kind it is functional, cell-based. To be noted: Pituitary gland cell. In short, it runs like this:
as §2

For assay [6], the species on record is Rattus norvegicus. Description: Inhibitory concentration on PRL release from rat pituitary cells. The assay is classed as functional, cell-based. The conditions noted are these: Pituitary gland cell. Summed up:
as §2

The target in assay [7] is Somatostatin receptor type 5 (Homo sapiens, UniProt P35346). In words: Inhibitory concentration against human somatostatin receptor type 5 in CHO-K1 cells. In kind it is cell-based. Summed up:
as §1

Where only a bound is given, the exact number is not on record here.

Somatostatin receptor type 2, sequence (P30874 whole entry): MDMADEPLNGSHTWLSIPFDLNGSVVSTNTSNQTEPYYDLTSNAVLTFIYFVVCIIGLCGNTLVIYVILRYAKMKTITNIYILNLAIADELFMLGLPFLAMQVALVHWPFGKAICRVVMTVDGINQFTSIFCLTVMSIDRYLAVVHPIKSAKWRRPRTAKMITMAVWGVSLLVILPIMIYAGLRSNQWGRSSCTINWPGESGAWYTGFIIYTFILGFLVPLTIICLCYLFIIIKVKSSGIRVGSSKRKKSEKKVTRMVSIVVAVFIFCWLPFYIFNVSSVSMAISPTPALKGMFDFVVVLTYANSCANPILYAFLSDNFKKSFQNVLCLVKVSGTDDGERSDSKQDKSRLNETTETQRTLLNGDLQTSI
Somatostatin receptor type 5, sequence (P35346 whole entry): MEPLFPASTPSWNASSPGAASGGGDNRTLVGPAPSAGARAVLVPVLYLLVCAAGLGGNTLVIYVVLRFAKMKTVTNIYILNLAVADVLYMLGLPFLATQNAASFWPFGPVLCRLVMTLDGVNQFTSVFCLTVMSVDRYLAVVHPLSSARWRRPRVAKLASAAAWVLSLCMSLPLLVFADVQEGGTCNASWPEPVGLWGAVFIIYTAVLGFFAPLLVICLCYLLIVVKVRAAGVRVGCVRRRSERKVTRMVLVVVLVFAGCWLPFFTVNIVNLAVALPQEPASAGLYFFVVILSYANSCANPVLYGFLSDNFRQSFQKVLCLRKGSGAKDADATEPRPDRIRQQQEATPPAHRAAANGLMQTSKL
Somatostatin receptor type 3, sequence (P32745 whole entry): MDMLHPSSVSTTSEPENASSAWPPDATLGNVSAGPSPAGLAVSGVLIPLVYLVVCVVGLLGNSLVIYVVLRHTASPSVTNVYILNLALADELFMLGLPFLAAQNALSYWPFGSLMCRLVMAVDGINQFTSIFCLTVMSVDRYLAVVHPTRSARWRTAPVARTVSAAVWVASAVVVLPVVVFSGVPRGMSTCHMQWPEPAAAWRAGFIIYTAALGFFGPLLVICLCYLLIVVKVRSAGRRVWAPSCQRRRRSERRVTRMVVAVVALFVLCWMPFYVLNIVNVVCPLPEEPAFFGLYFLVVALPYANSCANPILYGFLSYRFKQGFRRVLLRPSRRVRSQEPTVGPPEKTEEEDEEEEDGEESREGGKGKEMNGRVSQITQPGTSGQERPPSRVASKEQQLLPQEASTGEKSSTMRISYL

As for `CC(C)[C@@H]1NC(=O)[C@H](CCCCN)NC(=O)[C@@H](Cc2c[nH]c3ccccc23)NC(=O)[C@H](Cc2ccc(O)cc2)NC(=O)[C@@H](NC(=O)[C@H](N)Cc2ccc(N)cc2)CSSC[C@@H](C(=O)N[C@@H](C(N)=O)[C@H](C)O)NC1=O` [listing 1 of 2 here], the results for the IC50 in assay [1] and in assay [2] were 17 nM and over 1000 nM, respectively.
As for `CC(C)[C@@H]1NC(=O)[C@H](CCCCN)NC(=O)[C@@H](Cc2c[nH]c3ccccc23)NC(=O)[C@H](Cc2ccc(O)cc2)NC(=O)[C@@H](NC(=O)[C@H](N)Cc2ccc(N)cc2)CSSC[C@@H](C(=O)N[C@@H](C(N)=O)[C@H](C)O)NC1=O` [listing 2 of 2 here], the Inhibition (usually the change of the read-out against control, counted positive when it falls) in assay [3] is given as -11%; in assay [4], 8%.
`CC(C)[C@@H]1NC(=O)[C@H](CCCCN)NC(=O)[C@@H](Cc2c[nH]c3ccccc23)NC(=O)[C@H](Cc2ccc(O)c(I)c2)NC(=O)[C@@H](NC(=O)[C@H](N)Cc2ccc(N)c(I)c2)CSSC[C@@H](C(=O)N[C@H](C(N)=O)[C@@H](C)O)NC1=O` [listing 1 of 2 here]: the IC50 (commonly the concentration needed to halve the response being measured) in assay [1] was 0.63 nM; in assay [2], over 1000 nM; in assay [5] it was 0.15 nM; in assay [6] it was 0.23 nM.
On to `CC(C)[C@@H]1NC(=O)[C@H](CCCCN)NC(=O)[C@@H](Cc2c[nH]c3ccccc23)NC(=O)[C@H](Cc2ccc(O)c(I)c2)NC(=O)[C@@H](NC(=O)[C@H](N)Cc2ccc(N)c(I)c2)CSSC[C@@H](C(=O)N[C@H](C(N)=O)[C@@H](C)O)NC1=O` [listing 2 of 2 here], for which the Inhibition in assay [3] came to 58%; in assay [4], 29%.
Take `CC(C)[C@@H]1NC(=O)[C@H](CCCCN)NC(=O)[C@@H](Cc2c[nH]c3ccccc23)NC(=O)[C@H](Cc2ccc(O)cc2)NC(=O)[C@@H](NC(=O)[C@H](N)Cc2ccccc2)CSSC[C@@H](C(=O)N[C@@H](CC(=O)O)C(N)=O)NC1=O`: the IC50 in assay [1] is 18.6 nM; in assay [2], over 1000 nM; in assay [5] it was 1.1 nM.
Turning to `CC(C)[C@@H]1NC(=O)[C@H](CCCCN)NC(=O)[C@@H](Cc2c[nH]c3ccccc23)NC(=O)[C@H](Cc2ccc(O)cc2)NC(=O)[C@@H](NC(=O)[C@H](N)Cc2ccc(N)cc2)CSSC[C@@H](C(=O)N[C@H](C(N)=O)[C@@H](C)O)NC1=O` [listing 1 of 2 here], the IC50 was 1.6 nM in assay [1], over 1000 nM in assay [2], 0.08 nM in assay [5] and 2.2 nM in assay [6].
Turning to `CC(C)[C@@H]1NC(=O)[C@H](CCCCN)NC(=O)[C@@H](Cc2c[nH]c3ccccc23)NC(=O)[C@H](Cc2ccc(O)cc2)NC(=O)[C@@H](NC(=O)[C@H](N)Cc2ccc(N)cc2)CSSC[C@@H](C(=O)N[C@H](C(N)=O)[C@@H](C)O)NC1=O` [listing 2 of 2 here], the Inhibition in assay [3] came to 47%; in assay [4], 20%.
Regarding `CC(C)[C@@H]1NC(=O)[C@H](CCCCN)NC(=O)[C@@H](Cc2c[nH]c3ccccc23)NC(=O)[C@H](Cc2ccc(O)cc2)NC(=O)[C@@H](NC(=O)[C@H](N)Cc2ccc(N)c(I)c2)CSSC[C@@H](C(=O)N[C@H](C(N)=O)[C@@H](C)O)NC1=O` [listing 1 of 2 here], the IC50 is 1.4 nM in assay [1], over 1000 nM in assay [2], 0.1 nM in assay [5] and 0.1 nM in assay [6].
`CC(C)[C@@H]1NC(=O)[C@H](CCCCN)NC(=O)[C@@H](Cc2c[nH]c3ccccc23)NC(=O)[C@H](Cc2ccc(O)cc2)NC(=O)[C@@H](NC(=O)[C@H](N)Cc2ccc(N)c(I)c2)CSSC[C@@H](C(=O)N[C@H](C(N)=O)[C@@H](C)O)NC1=O` [listing 2 of 2 here]: the Inhibition in assay [3] is listed as 60%; in assay [4], 35%.
Turning to `CC(C)[C@@H]1NC(=O)[C@H](CCCCN)NC(=O)[C@@H](Cc2c[nH]c3ccccc23)NC(=O)[C@H](Cc2ccc(O)c(I)c2)NC(=O)[C@@H](NC(=O)[C@H](N)Cc2ccc(N)c(I)c2)CSSC[C@@H](C(=O)N[C@@H](CC(=O)O)C(N)=O)NC1=O` [listing 1 of 2 here], the IC50 in assay [1] was 1.9 nM; in assay [2] it was over 1000 nM; in assay [7] it was 2.9 nM.
On to `CC(C)[C@@H]1NC(=O)[C@H](CCCCN)NC(=O)[C@@H](Cc2c[nH]c3ccccc23)NC(=O)[C@H](Cc2ccc(O)c(I)c2)NC(=O)[C@@H](NC(=O)[C@H](N)Cc2ccc(N)c(I)c2)CSSC[C@@H](C(=O)N[C@@H](CC(=O)O)C(N)=O)NC1=O` [listing 2 of 2 here], for which the Inhibition in assay [3] is listed as 55%; in assay [4] it was 15%.
`CC(C)[C@@H]1NC(=O)[C@H](CCCCN)NC(=O)[C@@H](Cc2c[nH]c3ccccc23)NC(=O)[C@H](Cc2ccc(O)cc2)NC(=O)[C@@H](NC(=O)[C@H](N)Cc2ccc(N)cc2)CSSC[C@@H](C(=O)N[C@@H](CC(=O)O)C(N)=O)NC1=O` [listing 1 of 2 here]: the IC50 in assay [1] was 11 nM; in assay [2], over 1000 nM; in assay [7], 54 nM; in assay [5], 14.8 nM; in assay [6] it was 26 nM.
`CC(C)[C@@H]1NC(=O)[C@H](CCCCN)NC(=O)[C@@H](Cc2c[nH]c3ccccc23)NC(=O)[C@H](Cc2ccc(O)cc2)NC(=O)[C@@H](NC(=O)[C@H](N)Cc2ccc(N)cc2)CSSC[C@@H](C(=O)N[C@@H](CC(=O)O)C(N)=O)NC1=O` [listing 2 of 2 here]: the values for the Inhibition in assay [3] and in assay [4] were 41% and -9%, respectively.
As for `CC(C)[C@@H]1NC(=O)[C@H](CCCCN)NC(=O)[C@@H](Cc2c[nH]c3ccccc23)NC(=O)[C@H](Cc2ccc(O)cc2)NC(=O)[C@@H](NC(=O)[C@H](N)Cc2ccc(N)c(I)c2)CSSC[C@@H](C(=O)N[C@@H](CC(=O)O)C(N)=O)NC1=O` [listing 1 of 2 here], the IC50 in assay [1] was 12 nM; in assay [2] it was over 1000 nM; in assay [7] it was 74 nM.
On to `CC(C)[C@@H]1NC(=O)[C@H](CCCCN)NC(=O)[C@@H](Cc2c[nH]c3ccccc23)NC(=O)[C@H](Cc2ccc(O)cc2)NC(=O)[C@@H](NC(=O)[C@H](N)Cc2ccc(N)c(I)c2)CSSC[C@@H](C(=O)N[C@@H](CC(=O)O)C(N)=O)NC1=O` [listing 2 of 2 here], for which the Inhibition is 17% in assay [3] and 12% in assay [4].
For `CC(C)[C@@H]1NC(=O)[C@H](CCCCN)NC(=O)[C@@H](Cc2c[nH]c3ccccc23)NC(=O)[C@H](Cc2ccc(O)c(I)c2)NC(=O)[C@@H](NC(=O)[C@H](N)Cc2ccc(N)cc2)CSSC[C@@H](C(=O)N[C@H](C(N)=O)[C@@H](C)O)NC1=O` [listing 1 of 2 here], the results for the IC50 in assay [1] and in assay [2] were 6.2 nM and over 1000 nM, respectively.
As to `CC(C)[C@@H]1NC(=O)[C@H](CCCCN)NC(=O)[C@@H](Cc2c[nH]c3ccccc23)NC(=O)[C@H](Cc2ccc(O)c(I)c2)NC(=O)[C@@H](NC(=O)[C@H](N)Cc2ccc(N)cc2)CSSC[C@@H](C(=O)N[C@H](C(N)=O)[C@@H](C)O)NC1=O` [listing 2 of 2 here], the figures for the Inhibition in assay [3] and in assay [4] were 12% and 14%, respectively.
On to `CC(C)[C@@H]1NC(=O)[C@H](CCCCN)NC(=O)[C@@H](Cc2c[nH]c3ccccc23)NC(=O)[C@H](Cc2ccc(O)cc2)NC(=O)[C@@H](NC(=O)[C@H](N)Cc2ccc(N)cc2)CSSC[C@@H](C(=O)N[C@H](CC(=O)O)C(N)=O)NC1=O` [listing 1 of 2 here], for which the IC50 was 1.1 nM in assay [1], over 1000 nM in assay [2], 30 nM in assay [7] and over 100 nM in assay [6].
Consider `CC(C)[C@@H]1NC(=O)[C@H](CCCCN)NC(=O)[C@@H](Cc2c[nH]c3ccccc23)NC(=O)[C@H](Cc2ccc(O)cc2)NC(=O)[C@@H](NC(=O)[C@H](N)Cc2ccc(N)cc2)CSSC[C@@H](C(=O)N[C@H](CC(=O)O)C(N)=O)NC1=O` [listing 2 of 2 here], for which the Inhibition was determined as 18% in assay [3] and 11% in assay [4].
Consider `C[C@H](N)C(=O)NCC(=O)N[C@H]1CSSC[C@@H](C(=O)O)NC(=O)[C@H](CO)NC(=O)[C@H]([C@@H](C)O)NC(=O)[C@H](Cc2ccccc2)NC(=O)[C@H]([C@@H](C)O)NC(=O)[C@H](CCCCN)NC(=O)[C@H](Cc2c[nH]c3ccccc23)NC(=O)[C@H](Cc2ccccc2)NC(=O)[C@H](Cc2ccccc2)NC(=O)[C@H](CC(N)=O)NC(=O)[C@H](CCCCN)NC1=O` [SOMATOSTATIN], for which the IC50 in assay [5] turned out to be 0.1 nM; in assay [6] it was 0.2 nM. For the same molecule, the values for the Inhibition in assay [3] and in assay [4] were 66% and 30%, respectively.
